According to ChEMBL document CHEMBL1143019, “Hybrid molecules of estrone: new compounds with potential antibacterial, antifungal, and antiproliferative activities” (2007):
Values after ≈ are worked out from the molar mass of the structure shown.

Columns and labels:
Mycobacterium avium [1] = test: Antimicrobial activity against Mycobacterium avium My 330/88 after 14 days; type: functional; conditions: 336 h
Mycobacterium kansasii [2] = test: Antimicrobial activity against Mycobacterium kansasii My 235/80 after 14 days; type: functional; conditions: 336 h
Procedure, shortened: (§1)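 Run in Šula semisynthetic liquid medium containing bovine serum. Compounds added as DMSO solutions at final concentrations of […]. Each strain was also inoculated onto Löwenstein–Jensen medium to control inoculum sterility and growth.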

Mycobacterium kansasii [3] = test: Antimicrobial activity against Mycobacterium kansasii My 6509/96 after 14 days; type: functional; conditions: 336 h; procedure, shortened: as §1
[4] = system: Mycobacterium tuberculosis; test: Antimicrobial activity against Mycobacterium tuberculosis My 331/88 after 21 days; type: functional; conditions: 504 h
Mycolicibacterium aurum = test: Antimicrobial activity against Mycobacterium aurum SB 66 after 24 hrs by micro-broth dilution method; type: functional
Procedure, shortened: (§2)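 Microbroth dilution per NCCLS guidelines. Bacteria grown overnight at 37 °C in Mueller–Hinton broth. Compound solution serially diluted twofold in MHB, then wells inoculated to a final 5×10⁵ CFU/mL. Incubated 24 h at 37 °C. MIC (µg/mL) read on an automatic plate reader as the lowest dilution allowing no visible growth.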

Mycobacterium kansasii [5] = test: Antimicrobial activity against Mycobacterium kansasii My 235/80 after 21 days; type: functional; conditions: 504 h; procedure, shortened: as §1
K562 = test: Antiproliferative activity against human K562 cells after 72 hrs; type: functional; conditions: K562, 72 h
Procedure, shortened: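 About 10,000 suspension cells per well in RPMI 1640 with 10% heat-inactivated FBS and penicillin/streptomycin, without HEPES. Exposed to 10 concentrations for 72 h at 37 °C in humidified 5% CO₂. Wells diluted 1:50 in CASYTON and counted electronically, each result the mean of three successive counts. GI50 is where the concentration–response curve crosses 50% of control cell count.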

Mycobacterium kansasii [6] = test: Antimicrobial activity against Mycobacterium kansasii My 235/80 after 7 days; type: functional; conditions: 168 h; procedure, shortened: as §1
Mycobacterium kansasii [7] = test: Antimicrobial activity against Mycobacterium kansasii My 6509/96 after 21 days; type: functional; conditions: 504 h; procedure, shortened: as §1
Mycolicibacterium vaccae = test: Antimicrobial activity against Mycobacterium vaccae 10670 after 24 hrs by micro-broth dilution method; type: functional; procedure, shortened: as §2
Mycobacterium kansasii [8] = test: Antimicrobial activity against Mycobacterium kansasii My 6509/96 after 7 days; type: functional; conditions: 168 h; procedure, shortened: as §1
Staphylococcus aureus [9] = test: Antibacterial activity against Staphylococcus aureus SG 511 after 24 hrs by micro-broth dilution method; type: functional; conditions: SG 511, 24 h; procedure, shortened: as §2
Staphylococcus aureus [10] = test: Antibacterial activity against methicillin-resistant Staphylococcus aureus 994/93 after 24 hrs by micro-broth dilution method; type: functional
Procedure, shortened: (§3)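 Broth microdilution per NCCLS in Mueller–Hinton broth. Overnight cultures grown at 37 °C. Compound serially diluted twofold, then wells inoculated to a final 5×10⁵ CFU/mL. Plates held at 37 °C for 24 h. MIC (µg/mL) read on an automatic plate reader as the lowest dilution with no visible growth.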

[11] = system: Mycolicibacterium fortuitum; test: Antimicrobial activity against Mycobacterium fortuitum Borstel after 24 hrs by microbroth dilution method; type: functional; procedure, shortened: as §2
L929 = test: Antiproliferative activity against mouse L929 cells after 72 hrs; type: functional; conditions: L929, 72 h
Procedure, shortened: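 About 10,000 adherent cells per well in RPMI 1640 with 10% heat-inactivated FBS and penicillin/streptomycin, without HEPES. Exposed to 10 concentrations for 72 h at 37 °C in humidified 5% CO₂. Monolayers fixed with glutaraldehyde, stained 15 min with 0.05% methylene blue, and eluted with 0.33 N HCl; OD read at 630 nm. GI50 derived from dose–response curves relative to control.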

Staphylococcus aureus [12] = test: Antibacterial activity against methicillin-resistant Staphylococcus aureus 134/94 after 24 hrs by microbroth dilution method; type: functional; procedure, shortened: as §3
Micrococcus luteus = test: Antibacterial activity against Micrococcus luteus ATCC 10240 after 24 hrs by microbroth dilution method; type: functional; conditions: ATCC 10240, 24 h; procedure, shortened: as §2
Enterococcus faecalis = test: Antibacterial activity against Enterococcus faecalis 1528 after 24 hrs by micro-broth dilution method; type: functional; procedure, shortened: as §2
[13] = system: Mycobacterium tuberculosis; test: Antimicrobial activity against Mycobacterium tuberculosis My 331/88 after 14 days; type: functional; conditions: 336 h
Mycobacterium avium [14] = test: Antimicrobial activity against Mycobacterium avium My 330/88 after 21 days; type: functional; conditions: 504 h
[15] = system: Mycolicibacterium smegmatis; test: Antimicrobial activity against Mycobacterium smegmatis SG 987 after 24 hrs by micro-broth dilution method; type: functional; procedure, shortened: as §2
HeLa = test: Cytotoxicity against human HeLa cells after 72 hrs; type: functional; conditions: for CC50: Homo sapiens, HeLa, 72 h
Procedure, shortened: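 About 10,000 cells per well in RPMI 1640 were preincubated 48 h without compound. The 10 test concentrations were then applied onto the monolayers and incubated 72 h at 37 °C in humidified 5% CO₂. Monolayers fixed with glutaraldehyde, stained with 0.05% methylene blue, and eluted with 0.33 N HCl; optical density measured at 630 nm.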

Candida albicans [16] = test: Antifungal activity against Candida albicans ATCC 44859 after 48 hrs; type: functional; conditions: ATCC 44859, 48 h
Procedure, shortened: (§4)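 Modified NCCLS M27-A broth microdilution with clinical isolates subcultured on Sabouraud dextrose agar. Suspensions diluted 1:50 in RPMI 1640 to give a final inoculum of 0.5–2.5×10³ CFU/mL for yeasts or 0.5–5×10⁴ CFU/mL for molds. The RPMI had L-glutamine, no bicarbonate, and 0.165 M MOPS to pH 7.0. Twofold dilutions from 250 to 0.49. Plates held at 35 °C, humid, without agitation. MIC is the lowest concentration giving ≥80% inhibition versus drug-free control, read at 24 and 48 h.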

Candida tropicalis [17] = test: Antifungal activity against Candida tropicalis 156 after 48 hrs; type: functional; procedure, shortened: as §4
Trichophyton benhamiae [18] = test: Antifungal activity against Trichophyton mentagrophytes 445 after 120 hrs; type: functional, Arthroderma benhamiae
Procedure, shortened: (§5)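 Same modified M27-A microdilution with the mold inoculum of 0.5–5×10⁴ CFU/mL. Medium was RPMI 1640 with L-glutamine, no bicarbonate, and 0.165 M MOPS at pH 7.0. Twofold dilutions from 250 to 0.49. Incubated at 35 °C in a humid atmosphere.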

Lichtheimia corymbifera [19] = test: Antifungal activity against Absidia corymbifera 272 after 24 hrs; type: functional; procedure, shortened: as §4
Aspergillus fumigatus [20] = test: Antifungal activity against Aspergillus fumigatus 231 after 48 hrs; type: functional; procedure, shortened: as §4
Nakaseomyces glabratus [21] = test: Antifungal activity against Candida glabrata 20/I after 48 hrs; type: functional; procedure, shortened: as §4
Pichia kudriavzevii [22] = test: Antifungal activity against Candida krusei E28 after 24 hrs; type: functional; procedure, shortened: as §4
Trichophyton benhamiae [23] = test: Antifungal activity against Trichophyton mentagrophytes 445 after 72 hrs; type: functional, Arthroderma benhamiae; procedure, shortened: as §5
Aspergillus fumigatus [24] = test: Antifungal activity against Aspergillus fumigatus 231 after 24 hrs; type: functional; procedure, shortened: as §4
Trichosporon beigelii [25] = test: Antifungal activity against Trichosporon beigelii 1188 after 48 hrs; type: functional; procedure, shortened: as §4
Candida tropicalis [26] = test: Antifungal activity against Candida tropicalis 156 after 24 hrs; type: functional; procedure, shortened: as §4
Trichosporon beigelii [27] = test: Antifungal activity against Trichosporon beigelii 1188 after 24 hrs; type: functional; procedure, shortened: as §4
Nakaseomyces glabratus [28] = test: Antifungal activity against Candida glabrata 20/I after 24 hrs; type: functional; procedure, shortened: as §4
Lichtheimia corymbifera [29] = test: Antifungal activity against Absidia corymbifera 272 after 48 hrs; type: functional; procedure, shortened: as §4
Candida albicans [30] = test: Antifungal activity against Candida albicans ATCC 44859 after 24 hrs; type: functional; conditions: ATCC 44859, 24 h; procedure, shortened: as §4
Pichia kudriavzevii [31] = test: Antifungal activity against Candida krusei E28 after 48 hrs; type: functional; procedure, shortened: as §4

Compound	MIC (Mycobacterium avium [1])	MIC (Mycobacterium kansasii [2])	MIC (Mycobacterium kansasii [3])	MIC [4]	MIC (Mycolicibacterium aurum)	GI50 (K562)	MIC (Mycobacterium kansasii [6])	MIC (Mycolicibacterium vaccae)	MIC (Mycobacterium kansasii [8])	MIC (Staphylococcus aureus [9])	MIC (Staphylococcus aureus [10])	MIC [11]	GI50 (L929)	MIC (Micrococcus luteus)	MIC (Enterococcus faecalis)	MIC [13]	MIC (Mycobacterium avium [14])	MIC [15]	CC10 (HeLa)	CC50 (HeLa)	further results
Cc1ccc(CSc2ccncc2)cc1	62.5 µM (≈ 13.5 µg/mL)	62.5 µM (≈ 13.5 µg/mL)	62.5 µM (≈ 13.5 µg/mL)	62.5 µM (≈ 13.5 µg/mL)	25 µg/mL (≈ 116 µM)	37.5 µg/mL (≈ 174 µM)	32 µM (≈ 6.89 µg/mL)	25 µg/mL (≈ 116 µM)	32 µM (≈ 6.89 µg/mL)	50 µg/mL (≈ 232 µM)	100 µg/mL (≈ 464 µM)	12.5 µg/mL (≈ 58.1 µM)	24.3 µg/mL (≈ 113 µM)	100 µg/mL (≈ 464 µM)	100 µg/mL (≈ 464 µM)	62.5 µM (≈ 13.5 µg/mL)	125 µM (≈ 26.9 µg/mL)	50 µg/mL (≈ 232 µM)	13.3 µg/mL (≈ 61.8 µM)	21.4 µg/mL (≈ 99.4 µM)	MIC (Mycobacterium kansasii [5]): 125 µM (≈ 26.9 µg/mL); MIC (Mycobacterium kansasii [7]): 125 µM (≈ 26.9 µg/mL); MIC (Staphylococcus aureus [12]): 100 µg/mL (≈ 464 µM)
C[C@]12CC[C@@H]3c4ccc(OCCCCCCCBr)cc4CC[C@H]3[C@@H]1CCC2=O	16 µM (≈ 7.16 µg/mL)		62.5 µM (≈ 28 µg/mL)			13.1 µg/mL (≈ 29.3 µM)	62.5 µM (≈ 28 µg/mL)		62.5 µM (≈ 28 µg/mL)				49.9 µg/mL (≈ 112 µM)			32 µM (≈ 14.3 µg/mL)	32 µM (≈ 14.3 µg/mL)		16.3 µg/mL (≈ 36.4 µM)	> 50 µg/mL	MIC (Candida albicans [16]): > 125 µM; MIC (Candida tropicalis [17]): > 125 µM; MIC (Trichophyton benhamiae [18]): > 125 µM; MIC (Lichtheimia corymbifera [19]): > 125 µM; MIC (Aspergillus fumigatus [20]): > 125 µM; MIC (Nakaseomyces glabratus [21]): > 125 µM; MIC (Pichia kudriavzevii [22]): > 125 µM; MIC (Trichophyton benhamiae [23]): > 125 µM; MIC (Aspergillus fumigatus [24]): > 125 µM; MIC (Trichosporon beigelii [25]): > 125 µM; MIC (Candida tropicalis [26]): > 125 µM; MIC (Trichosporon beigelii [27]): > 125 µM; MIC (Nakaseomyces glabratus [28]): > 125 µM; MIC (Lichtheimia corymbifera [29]): > 125 µM; MIC (Candida albicans [30]): > 125 µM; MIC (Pichia kudriavzevii [31]): > 125 µM
O=C(O)c1cn(C2CC2)c2cc(N3CCNCC3)c(F)cc2c1=O [CIPROFLOXACIN]					0.1 µg/mL (≈ 0.302 µM)			0.78 µg/mL (≈ 2.35 µM)		0.2 µg/mL (≈ 0.604 µM)	> 100 µg/mL	0.4 µg/mL (≈ 1.21 µM)		12.5 µg/mL (≈ 37.7 µM)	0.8 µg/mL (≈ 2.41 µM)			0.78 µg/mL (≈ 2.35 µM)			
C[C@]12CC[C@@H]3c4ccc(OCCCCCCC[n+]5ccc(SCc6ccc(Cl)cc6)cc5)cc4CC[C@H]3[C@@H]1CCC2=O.[Br-]	8 µM	16 µM	16 µM	16 µM	3.12 µg/mL	1 µg/mL	16 µM	1.56 µg/mL	16 µM	3.12 µg/mL	3.12 µg/mL	6.25 µg/mL	2.8 µg/mL	0.8 µg/mL	3.12 µg/mL	16 µM	8 µM	6.25 µg/mL	1.9 µg/mL	4.1 µg/mL	MIC (Candida albicans [16]): 7.8 µM; MIC (Candida tropicalis [17]): 15.6 µM; MIC (Trichophyton benhamiae [18]): 15.6 µM; MIC (Lichtheimia corymbifera [19]): 62.5 µM; MIC (Mycobacterium kansasii [5]): 16 µM; MIC (Aspergillus fumigatus [20]): 31 µM; MIC (Nakaseomyces glabratus [21]): 15.6 µM; MIC (Pichia kudriavzevii [22]): 7.8 µM; MIC (Trichophyton benhamiae [23]): 7.8 µM; MIC (Aspergillus fumigatus [24]): 15.6 µM; MIC (Trichosporon beigelii [25]): 7.8 µM; MIC (Candida tropicalis [26]): 15.6 µM; MIC (Staphylococcus aureus [12]): 3.12 µg/mL; MIC (Trichosporon beigelii [27]): 7.8 µM; MIC (Nakaseomyces glabratus [28]): 15.6 µM; MIC (Lichtheimia corymbifera [29]): 62.5 µM; MIC (Candida albicans [30]): 7.8 µM; MIC (Pichia kudriavzevii [31]): 15.6 µM
